Reference: ChEMBL document CHEMBL1137183, “4-Aryl-3-(mercapto)quinolin-2-ones: novel maxi-K channel opening relaxants of corporal smooth muscle” (Bioorg Med Chem Lett, 2004)
Values after ≈ are worked out from the molar mass of the structure shown.

Legend:
[1] = Solubility was determined; assay type: physicochemical
In short: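 Aqueous solubility measured in HPLC-grade water by a UV absorptivity method, reported in mg/mL.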

Oryctolagus cuniculus = organism: Oryctolagus cuniculus; test: Percentage inhibition by the compound in isolated rabbit corpus cavernosum at 10 uM; assay type: functional
In short: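 New Zealand white rabbits (3.4–3.7 kg) euthanized by pentobarbital overdose. Corpus cavernosum strips, 3–5 mm, cut after removal of the tunica and held in modified Krebs-Henseleit bicarbonate buffer at 37 °C. Isometric force recorded. Strips pre-contracted with phenylephrine 3 μM to a steady force, then compound added. Result is % inhibition of force relative to vehicle control; n given per value.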

[2] = Effect on maxi-K mediated outward current in xenopus laevis oocytes at 20 uM; assay type: functional, Xenopus sp., Oocyte
In short: (§1)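 Two-electrode voltage clamp of whole-cell outward K+ current in Xenopus laevis oocytes expressing cloned hSlo maxi-K channels. Single drug concentration per line. Current is the iberiotoxin-sensitive fraction, tested in at least five oocytes. Value is the average current as a percentage of drug-free control (100%).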

Oocyte = test: Effect on maxi-K mediated outward current in xenopus laevis oocytes at 20 uM; In soluble; assay type: functional, cell-based; conditions: Xenopus sp.; in short: as §1
[3] = Effect on maxi-K mediated outward current in xenopus laevis oocytes at 5 uM; assay type: functional, Xenopus sp., Oocyte; in short: as §1

solubility [1] [µg/mL]	Structure (SMILES)	Inhibition (Oryctolagus cuniculus) [%]	hSlo current [2] [%]	hSlo current (Oocyte)	hSlo current [3] [%]
< 1	CSc1c(O)nc2ccc(C(F)(F)F)cc2c1-c1cc(Cl)ccc1O	22	231	–	–
4 (≈ 9.62 µM)	OCCSc1c(O)nc2ccc(C(F)(F)F)cc2c1-c1cc(Cl)ccc1O	43	348	–	–
3 (≈ 8.07 µM)	Oc1ccc(Cl)cc1-c1c(S)c(O)nc2ccc(C(F)(F)F)cc12	–	197	–	–

Further lines, the compound ahead of its results:

Structure (SMILES)	solubility [1] [µg/mL]	Inhibition (Oryctolagus cuniculus) [%]	hSlo current [2] [%]	hSlo current (Oocyte)	hSlo current [3] [%]
OCCCSc1c(O)nc2ccc(C(F)(F)F)cc2c1-c1cc(Cl)ccc1O	3 (≈ 6.98 µM)	23	242	–	–
CC(C)(C)Sc1c(O)nc2ccc(C(F)(F)F)cc2c1-c1cc(Cl)ccc1O	< 1	–	–	Insoluble	73
OCC(O)CSc1c(O)nc2ccc(C(F)(F)F)cc2c1-c1cc(Cl)ccc1O (centres undefined)	190 (≈ 426 µM)	31	246	–	–
O=c1[nH]c2cc(C(F)(F)F)ccc2n1-c1cc(Cl)ccc1O	–	31	132	–	–
